The record followed here is ChEMBL document CHEMBL1806409, “Design, synthesis and biological evaluation of novel 4-thiazolidinones containing indolin-2-one moiety as potential antitumor agent” (Eur J Med Chem, 2011).

pIC50: −log10 of the molar value.

The test system of assay [1] is NCI-H460. Kind of assay: Cytotoxicity against human H460 cells assessed as cell growth inhibition after 72 hrs by MTT assay. Format: functional, cell-based. Conditions: NCI-H460, 72 h. The procedure, abridged: (§1)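 Cancer lines grown in MEM with 10% FBS. About 4 × 10³ cells/well were seeded in MEM and incubated 24 h at 37 °C, 5% CO₂. Compounds were then added at final concentrations and exposure ran 72 h. MTT was added for 4 h at 37 °C and formazan dissolved in DMSO. Absorbance was read at 492 nm against a 630 nm reference. IC50 is the average of three determinations.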

The test system of assay [2] is MDA-MB-231. Kind of assay: Cytotoxicity against human MDA-MB-231 cells assessed as cell growth inhibition after 72 hrs by MTT assay. Format: functional, cell-based. Conditions: MDA-MB-231, 72 h. The procedure, abridged:
as §1

For assay [3], the system named is WI-38. In words: Cytotoxicity against human WI38 cells assessed as cell growth inhibition after 72 hrs by MTT assay. Format: cell-based. The conditions noted are these: WI-38, 72 h. The procedure, abridged:
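WI-38 normal human fetal lung fibroblasts were seeded at about 4 × 10³ cells/well and held 24 h at 37 °C, 5% CO₂, then exposed to compounds for 72 h. MTT was given for 4 h at 37 °C and formazan dissolved in DMSO. A492 was read with a 630 nm reference, and IC50 was averaged from three runs.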

The subject of assay [4] is SMMC-7721. Kind of assay: Cytotoxicity against human SMMC7721 cells assessed as cell growth inhibition after 72 hrs by MTT assay. Conditions: SMMC-7721, 72 h. Format: functional, cell-based. The procedure, abridged:
as §1

Assay [5] deals with HT-29. In words: Cytotoxicity against human HT-29 cells assessed as cell growth inhibition after 72 hrs by MTT assay. Format: functional, cell-based. The conditions noted are these: HT-29, 72 h. The gist of the method:
as §1

Assay [6] deals with HT-29. Kind of assay: Selectivity index, ratio of IC50 for human WI38 cells to IC50 for human HT-29 cells. Format: functional. The gist of the method:
(§2)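 The index is the IC50 in WI-38 normal fibroblasts divided by the IC50 in the cancer line (H460 or HT-29). Each IC50 comes from a 72 h MTT growth-inhibition assay averaged over three determinations.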

Assay [7] concerns WI-38. Kind of assay: Selectivity index, ratio of IC50 for human WI38 cells to IC50 for human H460 cells. Format: functional. The procedure, abridged: as §2

For `CCN(CC)CCCn1c(=O)c(=Cc2ccc3c(c2)OCO3)s/c1=C1\C(=O)Nc2ccccc21` (mixture of isomers), the pIC50 is 5.99 in assay [1]; 5.95 in assay [2]; 5.41 in assay [3]; 5.47 in assay [4]; 6.04 in assay [5].

For the molecule `CCN(CC)CCCn1c(=O)c(=Cc2ccc3c(c2)OCO3)s/c1=C1\C(=O)Nc2ccc(F)cc21` (mixture of isomers), the negative-log IC50 (pIC50) in assay [1] was 7.12; in assay [2], 6.11; in assay [3], 5.16; in assay [4] it was 5.71; in assay [5], 7.60. Further, the figures for the “Ratio IC50” value in assay [6] and in assay [7] were 279 and 93, respectively.

For the molecule `CCN(CC)CCCn1c(=O)c(=Cc2ccc3c(c2)OCO3)s/c1=C1\C(=O)Nc2cc(F)ccc21` (mixture of isomers), the pIC50 in assay [1] was 5.72; in assay [2], 5.38; in assay [3], 5.08; in assay [4], 5.40; in assay [5], 6.72.

On to `CCN(CC)CCCn1c(=O)c(=Cc2ccc3c(c2)OCO3)s/c1=C1\C(=O)Nc2ccc(Cl)cc21` (mixture of isomers), for which the negative logarithm of the IC50 (pIC50) in assay [1] is 6.00; in assay [2] it was 5.50; in assay [3] it was 5.48; in assay [4], 5.51; in assay [5], 6.36.

For `CCN(CC)CCCn1c(=O)c(=Cc2ccc(F)c(F)c2)s/c1=C1\C(=O)Nc2ccc(F)cc21` (mixture of isomers), the negative-log IC50 (pIC50) is 5.89 in assay [1]; 5.91 in assay [2]; 5.37 in assay [3]; 5.51 in assay [4]; 6.19 in assay [5].

As for `CCN(CC)CCCn1c(=O)c(=Cc2ccc(F)c(F)c2)s/c1=C1\C(=O)Nc2cc(F)ccc21` (mixture of isomers), the negative-log IC50 (pIC50) in assay [1] was 5.95; in assay [2], 5.54; in assay [3], 5.35; in assay [4], 5.27; in assay [5] it was 7.55.

For the molecule `CCN(CC)CCCn1c(=O)c(=Cc2cc(OC)c(OC)c(OC)c2)s/c1=C1\C(=O)Nc2ccc(F)cc21` (mixture of isomers), the pIC50 is 6.11 in assay [1]; below 3.70 in assay [2]; 5.69 in assay [3]; 5.66 in assay [4]; below 3.70 in assay [5].

`CCN(CC)CCCn1c(=O)c(=Cc2ccc(O)cc2)s/c1=C1\C(=O)Nc2ccc(C)cc21` (mixture of isomers): the negative-log IC50 (pIC50) was 6.59 in assay [1]; 5.74 in assay [2]; 5.24 in assay [3]; 5.29 in assay [4]; 6.11 in assay [5].

For the molecule `CCN(CC)CCNC(=O)c1c(C)[nH]c(/C=C2\C(=O)Nc3ccc(F)cc32)c1C` [SUNITINIB], the negative logarithm of the IC50 (pIC50) in assay [1] was 5.57; in assay [2] it was 5.43; in assay [3], 5.07; in assay [4], 5.19; in assay [5], 5.89.
